Data published in BindingDB's records for doi:10.1021/jm901449m (Progen Pharmaceuticals, 2010).

Experiments:
[1] = molecular target: T1, Heparanase (Homo sapiens, UniProt Q9Y251); assay: Inhibition of human recombinant heparanase
T1 sequence (Q9Y251 whole entry): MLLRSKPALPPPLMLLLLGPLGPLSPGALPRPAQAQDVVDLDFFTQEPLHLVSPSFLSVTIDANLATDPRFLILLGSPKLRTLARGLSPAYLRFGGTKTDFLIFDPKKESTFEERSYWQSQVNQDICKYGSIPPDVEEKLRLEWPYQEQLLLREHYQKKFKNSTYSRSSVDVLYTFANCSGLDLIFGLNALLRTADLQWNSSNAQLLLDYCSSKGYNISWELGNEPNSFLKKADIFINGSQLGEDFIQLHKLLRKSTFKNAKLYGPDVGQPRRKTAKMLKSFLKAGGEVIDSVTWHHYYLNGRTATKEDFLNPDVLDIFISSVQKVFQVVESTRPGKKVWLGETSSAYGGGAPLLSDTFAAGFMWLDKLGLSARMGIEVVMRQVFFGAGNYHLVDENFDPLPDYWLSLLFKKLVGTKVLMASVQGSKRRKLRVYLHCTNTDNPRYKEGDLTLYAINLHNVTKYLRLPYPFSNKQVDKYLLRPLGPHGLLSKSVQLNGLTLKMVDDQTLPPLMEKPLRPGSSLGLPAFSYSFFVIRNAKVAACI
In short: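 Recombinant human heparanase assayed by ultrafiltration with 3H-labelled heparan sulfate as substrate (Km = 1.64 μM). Ki values with standard error were derived from inhibition response curves.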

[2] = molecular target: Fibroblast growth factor 2 (Homo sapiens, UniProt P09038); assay: Binding affinity to FGF2 by surface plasmon-based solution affinity assay
In short: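 Surface plasmon resonance solution affinity assay on heparin-coated CM4 chips. FGF-2 binding run in HBS-EP containing 300 mM NaCl. Kd is the mean of at least duplicate measurements ± SD.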

[3] = molecular target: T2, Vascular endothelial growth factor A (Homo sapiens, UniProt P15692); assay: Binding affinity to VEGF by surface plasmon-based solution affinity assay
T2 sequence (P15692 whole entry): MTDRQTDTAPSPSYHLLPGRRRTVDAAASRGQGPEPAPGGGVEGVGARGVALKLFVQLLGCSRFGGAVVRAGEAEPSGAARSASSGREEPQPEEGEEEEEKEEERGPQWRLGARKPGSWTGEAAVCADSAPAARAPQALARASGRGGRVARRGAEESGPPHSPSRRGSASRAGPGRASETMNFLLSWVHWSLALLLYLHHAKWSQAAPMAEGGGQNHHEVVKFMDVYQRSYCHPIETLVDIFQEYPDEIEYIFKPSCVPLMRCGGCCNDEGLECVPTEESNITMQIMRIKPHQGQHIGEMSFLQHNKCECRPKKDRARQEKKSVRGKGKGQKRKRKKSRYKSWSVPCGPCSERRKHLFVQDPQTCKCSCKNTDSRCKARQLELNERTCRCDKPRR

[4] = molecular target: Fibroblast growth factor 1 (Homo sapiens, UniProt P05230); assay: Binding affinity to FGF1 by surface plasmon-based solution affinity assay
In short: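 Surface plasmon resonance solution affinity assay on heparin-coated CM4 chips. Buffer: HBS-EP (10 mM HEPES pH 7.4, 150 mM NaCl, 3.0 mM EDTA, 0.005% polysorbate 20). Kd is the mean of at least duplicate measurements ± SD.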

Sequence of Fibroblast growth factor 2 (P09038 143-288 limits assumed): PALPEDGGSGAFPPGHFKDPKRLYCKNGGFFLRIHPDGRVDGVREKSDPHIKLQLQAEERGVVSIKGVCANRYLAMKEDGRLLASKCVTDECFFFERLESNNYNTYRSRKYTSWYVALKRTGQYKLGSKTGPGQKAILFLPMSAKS
Sequence of Fibroblast growth factor 1 (P05230 whole entry): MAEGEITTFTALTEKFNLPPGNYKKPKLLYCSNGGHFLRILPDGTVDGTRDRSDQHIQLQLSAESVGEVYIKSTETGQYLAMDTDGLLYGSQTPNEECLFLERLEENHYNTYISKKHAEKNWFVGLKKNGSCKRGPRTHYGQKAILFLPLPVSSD

Ki [1]: 240 nM | Kd [2]: 61 nM | Kd [3]: 2.2 nM | Kd [4]: 0.24 nM
SMILES: O=P(O)(O)OC[C@H]1O[C@H](O[C@@H]2[C@H](OS(=O)(=O)O)[C@@H](O[C@@H]3[C@H](OS(=O)(=O)O)[C@@H](O[C@@H]4[C@H](OS(=O)(=O)O)[C@@H](O[C@@H]5[C@@H](OS(=O)(=O)O)O[C@H](COS(=O)(=O)O)[C@@H](OS(=O)(=O)O)[C@@H]5OS(=O)(=O)O)O[C@H](COS(=O)(=O)O)[C@H]4OS(=O)(=O)O)O[C@H](COS(=O)(=O)O)[C@H]3OS(=O)(=O)O)O[C@H](COS(=O)(=O)O)[C@H]2OS(=O)(=O)O)[C@@H](OS(=O)(=O)O)[C@@H](OS(=O)(=O)O)[C@@H]1OS(=O)(=O)O [PI-88]
